Data published in paper PMC5288965 (Journal of Advanced Pharmaceutical Technology & Research, 2017).
pIC50: −log10 of the molar value. Values after ≈ are worked out from the molar mass of the structure shown. “Also recorded” adds a separate entry of the source. Like-named read-outs stand apart in the source and are kept apart here.

Assays:
yeast α-glucosidase = yeast α-glucosidase (Saccharomyces cerevisiae, UniProt P53341); assay: Inhibition of yeast alpha-glucosidase activity; type: biochemical
[1] = target: rat intestinal α-glucosidase; assay: Inhibition of rat alpha-glucosidase activity; type: biochemical; details: for IC50 Rat α-glucosidase: 1 mM PNPG substrate, triplicate; for % inhibition of rat α-glucosidase: at 1.25 mg/ml
[2] = target: T1, porcine pancreatic α-amylase (Sus scrofa, UniProt P00690); assay: Inhibition of pancreatic alpha-amylase activity; type: biochemical
T1 sequence (P00690 16-511): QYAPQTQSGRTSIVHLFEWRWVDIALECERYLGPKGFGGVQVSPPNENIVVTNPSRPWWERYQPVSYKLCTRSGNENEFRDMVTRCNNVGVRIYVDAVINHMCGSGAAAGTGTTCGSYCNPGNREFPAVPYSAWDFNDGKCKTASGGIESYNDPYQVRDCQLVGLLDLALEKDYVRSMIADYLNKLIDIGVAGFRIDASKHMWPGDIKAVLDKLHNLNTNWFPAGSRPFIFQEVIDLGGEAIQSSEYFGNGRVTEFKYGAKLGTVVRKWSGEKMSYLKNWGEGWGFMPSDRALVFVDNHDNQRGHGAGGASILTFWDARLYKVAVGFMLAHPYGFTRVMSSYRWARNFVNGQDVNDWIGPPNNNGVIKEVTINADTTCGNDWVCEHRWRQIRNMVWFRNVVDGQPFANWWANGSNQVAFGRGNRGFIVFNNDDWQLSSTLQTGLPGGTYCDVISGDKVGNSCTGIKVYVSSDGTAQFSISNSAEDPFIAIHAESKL

[3] = test system: BT474 ductal carcinoma cells; assay: MTT assay, BT474; type: cell-based; details: Homo sapiens, BT-474, 48 h, read-out: IC50 BT474
Summary of the method: (§1)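 Cells grown in RPMI 1640 with 5% fetal calf serum at 37°C, 5% CO2. Seeded 5,000 cells per well, 24 h, then test compound in DMSO added (vehicle DMSO, or water for the reference drug), 48 h at 37°C. MTT solution (5 mg/ml) added for 4 h, medium removed, formazan dissolved in DMSO plus 0.1 mol/l glycine, A540 read. Run in quadruplicate.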

[4] = test system: Chago K-1 bronchogenic carcinoma cells; assay: MTT assay, Chago K-1; type: cell-based; details: Homo sapiens, ChaGo-K-1, 48 h, read-out: IC50 Chago-K1
Summary of the method: as §1

[5] = test system: Hep-G2 liver hepatoblastoma cells; assay: MTT assay, Hep-G2; type: cell-based; details: Homo sapiens, HepG2, 48 h, read-out: IC50 Hep-G2
Summary of the method: as §1

[6] = test system: Kato-III gastric carcinoma cells; assay: MTT assay, Kato-III; type: cell-based; details: Homo sapiens, 48 h, read-out: IC50 Kato-III
Summary of the method: as §1

[7] = test system: SW 620 colon adenocarcinoma cells; assay: MTT assay, SW 620; type: cell-based; details: Homo sapiens, SW-620, 48 h, read-out: IC50 SW620
Summary of the method: as §1

[8] = test system: CCD-986SK skin fibroblast cells; assay: MTT assay, normal skin fibroblast; type: cell-based, human
Summary of the method: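 Culture medium was Dulbecco's modified Eagle's medium, 37°C, 5% CO2. Cells were seeded at 5,000 per well for 24 h and exposed to test compound in DMSO for 48 h at 37°C. MTT (5 mg/ml solution) was added for 4 h, medium was removed, formazan was dissolved in DMSO with 0.1 mol/l glycine, and A540 was read. Run in quadruplicate.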

[9] = test system: WI-38 VA-13 subline 2RA lung fibroblast cells; assay: MTT assay, normal lung fibroblast; type: cell-based, human
Summary of the method: as §1

[10] = test system: all tested cancer cell lines (BT474, Chago K-1, Hep-G2, Kato-III, SW 620); assay: MTT assay, all tested cancer cell lines together; type: cell-based, human
Summary of the method: as §1

α-glucosidase = details: cited from earlier work
α-amylase = details: cited from earlier work
[11] = read-out: % inhibition of pancreatic α-amylase

yeast α-glucosidase, sequence (P53341 whole entry): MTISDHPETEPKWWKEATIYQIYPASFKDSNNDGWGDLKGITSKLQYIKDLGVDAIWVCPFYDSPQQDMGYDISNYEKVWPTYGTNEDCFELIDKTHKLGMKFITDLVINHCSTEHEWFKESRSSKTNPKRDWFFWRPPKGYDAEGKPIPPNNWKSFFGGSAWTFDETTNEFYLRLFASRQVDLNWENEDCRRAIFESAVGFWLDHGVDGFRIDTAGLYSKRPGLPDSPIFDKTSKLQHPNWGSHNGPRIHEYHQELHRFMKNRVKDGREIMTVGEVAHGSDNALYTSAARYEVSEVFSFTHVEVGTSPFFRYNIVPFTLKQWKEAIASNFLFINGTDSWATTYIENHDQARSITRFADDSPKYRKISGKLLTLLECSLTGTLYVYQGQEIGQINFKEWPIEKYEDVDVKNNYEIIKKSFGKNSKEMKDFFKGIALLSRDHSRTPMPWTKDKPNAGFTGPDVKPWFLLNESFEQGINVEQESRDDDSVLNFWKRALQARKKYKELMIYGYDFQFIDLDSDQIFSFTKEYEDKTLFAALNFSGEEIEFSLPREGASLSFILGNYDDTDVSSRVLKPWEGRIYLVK

Structure (SMILES): C[C@H]1O[C@H](O[C@H]2[C@H](O)[C@@H](O)[C@@H](O[C@H]3[C@H](O)[C@@H](O)C(O)O[C@@H]3CO)O[C@@H]2CO)[C@H](O)[C@@H](O)[C@@H]1N[C@H]1C=C(CO)[C@@H](O)[C@H](O)[C@H]1O (some centres unmarked) [Acarbose]
- % inhibition of yeast α-glucosidase (yeast α-glucosidase; at 40 mg/ml): 73.9%
- IC50 Rat α-glucosidase [1]: 449.3 µg/mL (≈ 696 µM)
- % inhibition of rat α-glucosidase [1]: 58.7%
- inhibition at 156 µg/mL [2, 11]: 73.9%

Structure (SMILES): O=c1c2cc(O)c(O)cc2oc2cc(O)c([C@@H]3O[C@H](CO)[C@@H](O)[C@H](O)[C@H]3O)c(O)c12 [Mangiferin, 1,3,6,7-Tetrahydroxyxanthone C2-ß-D-glucoside]
- inhibition at 2500 µg/mL (yeast α-glucosidase; read-out: % inhibition of yeast α-glucosidase): 93.3%
- IC50 Rat α-glucosidase [1]: 433.3 µg/mL (≈ 1030 µM)
- IC50 Rat α-glucosidase ([1]; listed as mangiferin): 430 µg/mL (≈ 1020 µM)
- % inhibition of rat α-glucosidase [1]: 92.6%
- pIC50 [2]: 2.61
- inhibition at 5000 µg/mL [2, 11]: 95.6%
- IC50 [3]: > 200 µg/mL
- IC50 [4]: > 200 µg/mL
- IC50 [5]: > 200 µg/mL
- IC50 [6]: > 200 µg/mL
- IC50 [7]: > 200 µg/mL
- IC50 ([8]; Homo sapiens, CCD-986Sk, 48 h, read-out: IC50 CCD): > 200 µg/mL
- effect on % survival of skin fibroblast normal cell line ([8]; MTT, listed as mangiferin): tended to increase the survival; also recorded: increased % survival of skin fibroblast
- IC50 ([9]; Homo sapiens, WI-38 VA13, 48 h, read-out: IC50 Wi-38): > 200 µg/mL
- effect on survival of lung fibroblast normal cell line ([9]; at high dose, MTT): tended to increase the survival
- effect on % survival of tested cancer cells [10]: did not significantly affect % survival
- effect on % survival of tested cancer cells ([10]; listed as mangiferin): did not show significantly toxicity
- IC50 α-glucosidase (α-glucosidase): 41.88 µg/mL (≈ 99.2 µM)
- IC50 α-amylase (α-amylase): 74.35 µg/mL (≈ 176 µM)
